The text below walks through data of ChEMBL document CHEMBL3872254, “Design, synthesis and biological evaluation of alkylamino biphenylamides as Hsp90 C-terminal inhibitors” (Bioorg Med Chem, 2017).

The nature of data set [1]: Anti-proliferative activity against human SKBR3 cells over-expressing Her2 measured after 72 hrs by MTS/PMS assay. In kind it is functional, cell-based. The settings on record: SK-BR-3, 72 h. The gist of the method:
(§1)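 Cells grown in 1:1 Advanced DMEM/F12 with non-essential amino acids, 2 mM L-glutamine, penicillin/streptomycin, 10% FBS, 37 °C, 5% CO2; seeded 2000/well, attached overnight. Compound added in DMSO (1% final), 72 h incubation; viable cells by MTS/PMS. 1% DMSO wells set as 100% proliferation; IC50 from separate experiments run in triplicate, mean ± SD of at least two experiments.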

Data set [2] in a line: Anti-proliferative activity against ER positive human MCF7 cells measured after 72 hrs by MTS/PMS assay. The settings on record: MCF7, 72 h. In kind it is functional, cell-based. The method in brief: as §1
Data set [3] has as its target T1, Heat shock protein HSP90 (Homo sapiens) (UniProt P07900+P08238). Put plainly: Inhibition of C-terminal Hsp90 in human PC3MM2 cells assessed as decrease in Hsp90-dependent refolding of thermally denatured luciferase at 0.1 to 100 uM. The data set is classed as cell-based. The method in brief:
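Hsp90-dependent luciferase refolding measured in PC3-MM2 cells; compounds tested at 0.1−100 μM against DMSO vehicle, with a reference Hsp90 inhibitor as positive control.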

For data set [4], the target named is T1, Heat shock protein HSP90 (Homo sapiens). Nature of the data set: Inhibition of C-terminal Hsp90 in human MCF7 cells assessed as degradation of Her2 measured after 24 hrs by Western blot method. The data set is classed as cell-based. The gist of the method: (§2)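 MCF-7 cells cultured as for proliferation, exposed to compound in DMSO (1% final) for 24 h alongside geldanamycin 0.5 μM and DMSO controls. Harvested in cold PBS, lysed 1 h on ice in RIPA with 1 mM PMSF, 2 mM orthovanadate, protease inhibitors; cleared 14000g 10 min 4 °C. BCA-normalized 20 μg protein, reducing SDS-PAGE, nitrocellulose, specific antibodies, HRP secondary, chemiluminescence.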
For orientation: In western blotting, separated proteins are transferred to a membrane and probed.

Data set [5] has the same target. Nature of the data set: Inhibition of C-terminal Hsp90 in human MCF7 cells assessed as degradation of Raf-1 measured after 24 hrs by Western blot method. In kind it is cell-based. The gist of the method: as §2
Data set [6] has the same target. Put plainly: Inhibition of C-terminal Hsp90 in human MCF7 cells assessed as degradation of Akt measured after 24 hrs by Western blot method. In kind it is cell-based. The method in brief:
as §2

Data set [7] in a line: Effect on actin expression in human MCF7 cells at 0.2 to 10 uM measured after 24 hrs by Western blot method. In kind it is ADME, cell-based. The settings on record: mcf7, 24 h. The method in brief:
as §2

Molecules are shown by their SMILES. Active and inactive are the calls of the source. No cut-off for these calls is given here.

The IC50 is the concentration that inhibits the measured activity by half. A high value points to weaker potency. As to `COc1cccc(-c2cc(C(=O)Nc3ccc(-c4ccc(OC5CCN(C)CC5)cc4)cc3OCCCN(C)C)ccc2OC)c1`, the IC50 in data set [1] was 0.69 µM; in data set [2] it was 0.75 µM.

Consider `COc1cccc(-c2cc(C(=O)Nc3ccc(-c4ccc(OC5CCN(C)CC5)cc4)c(O)c3)ccc2OC)c1`, for which the 50% inhibitory concentration (IC50) turned out to be 3.43 µM in data set [1] and 1.8 µM in data set [2].

`COc1cccc(-c2cc(C(=O)Nc3ccc(-c4ccc(OC5CCN(C)CC5)cc4OCCCCN(C)C)cc3)ccc2OC)c1`: the IC50 in data set [1] was determined as 1.27 µM; in data set [2], 1.12 µM.

In the case of `COc1cccc(-c2cc(C(=O)Nc3ccc(-c4ccc(OC5CCN(C)CC5)c(O)c4)cc3)ccc2OC)c1`, the half-maximal inhibitory concentration (IC50) was 1.56 µM in data set [1] and 1.22 µM in data set [2].

`COc1cccc(-c2cc(C(=O)Nc3ccc(-c4ccc(OC5CCN(C)CC5)cc4)cc3O)ccc2OC)c1`: the half-inhibitory concentration (IC50) came out at 0.91 µM in data set [1] and 0.71 µM in data set [2].

Regarding `COc1cccc(-c2cc(C(=O)Nc3ccc(-c4ccc(OC5CCN(C)CC5)cc4OCCN(C)C)cc3)ccc2OC)c1`, the inhibition entry in data set [3] was “Active”. Moreover, the IC50 amounted to 0.39 µM in data set [1] and 1.04 µM in data set [2].

Turning to `COc1cccc(-c2cc(C(=O)Nc3ccc(-c4ccc(OC5CCN(C)CC5)cc4OCCCOC(C)=O)cc3)ccc2OC)c1`, the IC50 in data set [1] came out at 1.96 µM; in data set [2], 2.49 µM.

For the compound `COCOc1cc(-c2ccc(NC(=O)c3ccc(OC)c(-c4cccc(OC)c4)c3)cc2)ccc1OC1CCN(C)CC1`, the half-maximal inhibitory concentration (IC50) in data set [1] came out at 0.82 µM; in data set [2], 0.99 µM.

Turning to `COc1cccc(-c2cc(C(=O)Nc3ccc(-c4ccc(OC5CCN(C)CC5)c(OCCN(C)C)c4)cc3)ccc2OC)c1`, the IC50 in data set [1] worked out at 0.4 µM; in data set [2], 0.7 µM.

As for `COc1cccc(-c2cc(C(=O)Nc3ccc(-c4ccc(OC5CCN(C)CC5)cc4OC4CCN(C)CC4)cc3)ccc2OC)c1`, the IC50 in data set [1] was 1.16 µM; in data set [2], 2.54 µM.

In the case of `COc1cccc(-c2cc(C(=O)Nc3ccc(-c4ccc(OC5CCN(C)CC5)cc4OCCCN(C)C)cc3)ccc2OC)c1`, in data set [3], the inhibition entry is “Active”. Further, the IC50 in data set [1] worked out at 0.34 µM; in data set [2], 0.84 µM. In addition, the inhibition entry in data set [4], in data set [5] and in data set [6] was “Dose-dependent effect” throughout. Also, the Activity entry in data set [7] is reported as “Non-Toxic”.

With `COc1cccc(-c2cc(C(=O)Nc3ccc(-c4ccc(OC5CCN(C)CC5)cc4)cc3)ccc2OC)c1`, the half-maximal inhibitory concentration (IC50) in data set [1] was determined as 0.47 µM; in data set [2], 0.71 µM.

As for `COc1cccc(-c2cc(C(=O)Nc3ccc(-c4ccc(OC5CCN(C)CC5)cc4OC4CCCCC4)cc3)ccc2OC)c1`, the IC50 in data set [1] was 3.24 µM; in data set [2] it was 2.36 µM.

Turning to `COc1cccc(-c2cc(C(=O)Nc3ccc(-c4ccc(OC5CCN(C)CC5)cc4)cc3OCCN(C)C)ccc2OC)c1`, the IC50 in data set [1] worked out at 0.84 µM; in data set [2], 0.81 µM.

For the compound `COc1cccc(-c2cc(C(=O)Nc3ccc(-c4ccc(OC5CCN(C)CC5)cc4OCCCN4C(=O)c5ccccc5C4=O)cc3)ccc2OC)c1`, the IC50 worked out at 3.13 µM in data set [1] and 1.43 µM in data set [2].

With `COc1cccc(-c2cc(C(=O)Nc3ccc(-c4ccc(OC5CCN(C)CC5)cc4OCCCO)cc3)ccc2OC)c1`, the figures for the IC50 in data set [1] and in data set [2] were 3.87 µM and 3.11 µM, respectively.

Regarding `COc1cccc(-c2cc(C(=O)Nc3ccc(-c4ccc(OC5CCN(C)CC5)cc4)c(OCCCN(C)C)c3)ccc2OC)c1`, the values for the IC50 in data set [1] and in data set [2] were 0.55 µM and 0.67 µM, respectively.

In the case of `COc1cccc(-c2cc(C(=O)Nc3ccc(-c4ccc(OC5CCN(C)CC5)cc4O)cc3)ccc2OC)c1`, the IC50 is 3.55 µM in data set [1] and 4.07 µM in data set [2].

As to `COCOc1cc(OC2CCN(C)CC2)ccc1-c1ccc(NC(=O)c2ccc(OC)c(-c3cccc(OC)c3)c2)cc1`, the half-inhibitory concentration (IC50) in data set [1] turned out to be 1.14 µM; in data set [2] it was 1.38 µM.

Regarding `COc1cccc(-c2cc(C(=O)Nc3ccc(-c4ccc(OC5CCN(C)CC5)c(OCCCN(C)C)c4)cc3)ccc2OC)c1`, the half-maximal inhibitory concentration (IC50) came to 0.75 µM in data set [1] and 1.05 µM in data set [2].

Turning to `COc1cccc(-c2cc(C(=O)Nc3ccc(-c4ccc(OC5CCN(C)CC5)cc4)c(OCCN(C)C)c3)ccc2OC)c1`, the IC50 in data set [1] turned out to be 0.65 µM; in data set [2] it was 0.79 µM.
